High-throughput results: PubChem, The Scripps Research Institute Molecular Screening Center
TRPML3 ag: human mucolipin-3 channel agonism; Q8TDD5; HEK293 TRPML3-YFP, Fluo-8 calcium fluorescence; 100% = the carbachol control signal; activation, % at 3 µM; 220,000 compounds, 0.29% hits; AID 1448;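 active = activation above its plate's cutoff, the mean activation of the plate's test wells plus 3 SD, cut at about 12% in these data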;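 also: 0% = DMSO only wells and 100% = carbachol wells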
Target sequence (Q8TDD5 whole entry, looked up): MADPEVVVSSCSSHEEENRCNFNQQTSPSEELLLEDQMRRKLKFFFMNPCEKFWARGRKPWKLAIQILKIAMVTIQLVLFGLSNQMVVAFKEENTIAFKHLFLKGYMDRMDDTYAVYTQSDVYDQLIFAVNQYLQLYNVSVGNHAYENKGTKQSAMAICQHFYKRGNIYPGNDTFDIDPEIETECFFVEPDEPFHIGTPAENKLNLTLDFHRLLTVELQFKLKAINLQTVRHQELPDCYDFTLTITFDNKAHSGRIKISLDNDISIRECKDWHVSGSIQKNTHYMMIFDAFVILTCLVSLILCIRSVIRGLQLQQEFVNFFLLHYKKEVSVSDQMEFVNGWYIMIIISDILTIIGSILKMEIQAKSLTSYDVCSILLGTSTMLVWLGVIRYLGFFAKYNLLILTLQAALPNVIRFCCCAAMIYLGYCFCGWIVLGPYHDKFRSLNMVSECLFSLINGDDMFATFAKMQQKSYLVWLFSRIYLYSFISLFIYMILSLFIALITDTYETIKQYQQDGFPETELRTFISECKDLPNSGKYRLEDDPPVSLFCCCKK
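system = HEK293 cells stably carrying human TRPML3-YFP | doses = one concentration, 3 µM nominal, 0.3% DMSO | timing = dye loading 1 h 37 °C then 30 min ambient, 125 s read | detection = Fluo-8 calcium dye fluorescence, ex 470-495, em 515-575 nm | benchmarks = high control carbachol 87 µM, low control DMSO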
OXTR agonist: agonists of human oxytocin receptor. P30559. AID 2435. activation, % at 3 µM. 320,000 compounds, 0.32% hits. CHO-OTR cells, Fluo-8 calcium fluorescence; normalized: DMSO 0%, oxytocin 100%;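 active = activation above the mean of all tested compounds plus 3 SD, cutoff set per screening run, cut at about 20% in these data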;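 also: peak over basal fluorescence ratio from a 100 s FLIPR kinetic read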
TRPN1 ag: zebrafish TRPN1 (NompC) channel agonism; HEK293 zebrafish TRPN1-YFP, Fluo-8 calcium fluorescence; 100% = response to 87 µM carbachol; activation, % at 3 µM; AID 1424; 220,000 compounds, 0.18% hits;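 active = activation above its plate's cutoff, the mean activation of test wells on that plate plus 3 SD, cut at about 19% in these data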;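 also: 0% = DMSO alone and 100% = 87 µM carbachol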
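Control set: carbachol 87 µM as high control, DMSO as low control; system: HEK293 stable line with zebrafish TRPN1-YFP; read-out: % activation versus carbachol response; detection: intracellular calcium fluorescence with Fluo-8; doses: single test compound dose, 3 µM nominal, 0.3% DMSO; schedule: dye 1 h 37 °C plus 30 min RT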
OXTR potentiate: human OXTR potentiation; activation, % at 3 µM; AID 2445; CHO-OTR cells, Fluo-8 calcium fluorescence, potentiator mode; 0% = oxytocin EC15, 100% = EC100; 320,000 compounds, 0.061% hits;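 active = activation above that plate's cutoff, the mean activation of tested compounds plus 3 SD, cut at about 6.6% in these data, passing the limit was not always enough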;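 also: 100% uses oxytocin at 75 nM as the full agonist control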
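Material: CHO-OTR cells, human receptor; compound dosing: single dose, 3.0 µM nominal final compound concentration; schedule: 6 min compound pre-incubation at room temperature, 100 s kinetic read; measured by: kinetic Fluo-8 calcium fluorescence; read-out basis: % activation vs EC15 and EC100 oxytocin; controls: EC15 oxytocin alone as 0%, 75 nM oxytocin as 100%; replicates: singlicate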
V1R ag counter: activates human V1a receptor in oxytocin agonist counter-screen. CHO-V1R cells, Fluo-8 calcium fluorescence, agonist mode; 0% DMSO, 100% 3 nM vasopressin. activation, % at 3 µM. 320,000 compounds, 0.25% hits. AID 2797;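 active = activation above the mean activation of all tested compounds plus 3 SD, per screening run, cut at about 20% in these data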;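 also: signal is peak over basal fluorescence ratio across a 100 second FLIPR read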
Active calls of the source: *; nt = not tested or not shown; + = active, no number. This is a sample that favours compounds with a hit; in the whole collection about 0.55% have one here.

SMILES	TRPML3 ag	OXTR agonist	TRPN1 ag	OXTR potentiate	V1R ag counter
Nc1nc(C2CC2)c(Sc2sc(N)nc2C2CC2)s1	1	25*	1	-22	25*
C/C(=N\Nc1ccc(C(=O)O)cc1)c1ccc(Cl)s1	nt	24*	nt	-16	34*
COc1ccc(-[n+]2c(C)cc(/C=C3\Sc4ccccc4N3C)cc2C)cc1	7	15	19*	-20	13
CS(=O)(=O)c1ccc(NS(=O)(=O)c2ccc(Cl)c(C(=O)NCc3ccco3)c2)cc1	nt	0	nt	-6	0
O=C1/C(=C/c2ccc(N3CCCC3)cc2)NC(=S)N1C1CC1	7	115*	9	-15	84*
CCN1CCN(S(=O)(=O)c2ccc(C)c([N+](=O)[O-])c2)CC1	0	0	1	-6	0
Cc1ccc(NS(=O)(=O)c2ccc(C(=O)N3CCC3)cc2)cc1	nt	4	nt	-13	6
CC1(c2ccc(OC(F)F)cc2)NC(=O)N(CC(=O)Nc2ccc(N3CCCCC3)cc2)C1=O (configuration not stated)	nt	27*	nt	-21	27*
O=C(COC(=O)C1C2CC3OC(=O)C1C3C2)Nc1cccc(Cl)c1 (configuration not stated)	nt	3	nt	0	0
COc1ccccc1CCNC(=O)CSc1ccc(-c2cccs2)nn1	20*	0	33*	1	-1
FC(F)(F)c1cnc(NNC(=S)Nc2ccc(Cl)cc2)c(Cl)c1	18*	15	26*	-5	11
O=C(CCC(=O)N1CCc2ccccc2C1)NCCc1ccc(Cl)cc1	nt	-1	nt	-8	1
CCN1CCN(c2c(/C=C3\SC(=S)N(Cc4ccco4)C3=O)c(C)c(C#N)c(=O)n2C)CC1	4	14	2	-10	20*
Cc1nnc(SCC(=O)Nc2ccc(N3CCN(S(C)(=O)=O)CC3)cc2)o1	nt	1	nt	-2	0
Cc1ccc(/C(N)=N/OC(=O)CN(C)S(=O)(=O)c2ccc(C)cc2)cc1	nt	0	nt	-8	4
CCOC(=O)c1cc(C#N)c(SCC(=O)OC)[nH]c1=O	1	0	1	-4	1
COC(=O)c1ccccc1-c1c2ccc(=N)cc-2oc2cc(N)ccc12	nt	+	nt	-12	+
CC(C)CCNC(=S)Nc1ccc([N+](=O)[O-])cc1	13*	8	24*	-7	6
CCO[C@H]1OC(C(=O)Nc2ccccc2)=C[C@@H](c2ccc(C(F)(F)F)cc2)[C@@H]1CCCO	2	0	0	-9	1
COc1ccc(CCNC(=O)C(=O)Nc2ccc3c(c2)OCO3)cc1OC	0	0	0	-19	1
CN1CCN(C2=CC3=CC(=C(C#N)C#N)CCC3CC2)CC1 (configuration not stated)	329*	nt	617*	nt	nt
COc1ccccc1N1CCN(C(=O)c2ccc3[nH]c4c(c3c2)CC(C)CC4)CC1 (configuration not stated)	1	1	0	-16	1
O=C(/C=C/c1ccc(N2CCC(c3ccccc3)=N2)cc1)c1ccccc1	4	75*	14	-15	108*
COc1ccccc1NS(=O)(=O)/C=C/c1ccccc1	0	-3	0	-6	-1
COC(=O)c1cccc(NC(=O)Nc2ccc(Cl)cc2)c1	7	14	21*	-20	14
SMILES	TRPML3 ag	OXTR agonist	TRPN1 ag	OXTR potentiate	V1R ag counter
Cc1ccccc1C(=O)c1cccn1CC(=O)NC(C)c1ccc2c(c1)OCCO2 (configuration not stated)	0	-2	-2	-9	-1
CCN(CC)c1ccc(/C=C(/C#N)c2nc3ccccc3[nH]2)c(OC(C)C)c1	15*	51*	24*	-13	44*
Cc1ccc(N2C(=O)c3ccc(C(=O)N4CCN(Cc5ccccc5)CC4)cc3C2=O)cc1	3	30*	9	-10	40*
COc1ccc(OC)c(NC(=O)CCC(=O)Nc2nnc(C(C)C)s2)c1	nt	1	nt	8	0
CCc1ccc(O)c(N=Cc2cccc(C)c2O)c1	0	0	1	-8	-1
O=C(Nc1ccccc1C(=O)NCc1cccnc1)c1ccccc1F	nt	0	nt	-12	0
O=C(COC(=O)c1ccc(Cl)nc1)NCCC1=CCCCC1	0	-2	-1	-6	0
COc1ccc(CC(=O)NC(=S)Nc2cccc(C)c2)cc1	nt	26*	nt	-20	27*
COc1ccc(N/N=C(\C#N)C(=N)N2CCCCC2)cc1	0	1	0	-8	-1
Cc1ccc(C2(C)NC(=O)N(CC(=O)Nc3cccnc3Cl)C2=O)cc1 (configuration not stated)	1	7	4	-12	8
COc1cc(/C=C2\SC(=Nc3ccccc3)NC2=O)cc(Cl)c1O	nt	89*	nt	-11	70*
N#C/C(=C\c1ccc(N2CCCCC2)o1)C(N)=O	4	3	4	-2	7
Cc1onc(-c2ccccc2)c1C(=O)NNC(=S)NC(=O)/C=C/c1ccccc1	2	35*	4	-9	46*
O=C(Nc1nnc(-c2ccccc2Cl)o1)c1ccco1	0	0	-1	-5	0
N#CCCN(Cc1cccnc1)C(=S)NC(=O)c1ccccc1	nt	1	nt	-1	1
Cc1ccc(C)c(CN2CCC(CNC(=O)Nc3ccc(C)c(C)c3)CC2)c1	nt	3	nt	-20	3
O=C(O)c1ccc(OCC(O)Cn2c3ccccc3c3ccccc32)cc1 (configuration not stated)	1	22*	1	-8	44*
Cc1cc(C)nc(/N=C(\N)Nc2cccc(OCc3ccccc3)c2)n1	61*	46*	72*	-10	50*
CCOc1ccc(NS(=O)(=O)c2ccc(C(=O)N3CCCCCC3)cc2)cc1	nt	15	nt	-24	17
O=C(CCCN=C1NS(=O)(=O)c2ccccc21)OCC(=O)c1ccc(F)cc1	nt	20*	nt	-9	23*
